The record followed here is ChEMBL document CHEMBL4699430, “Continuous flow synthesis of lipophilic cations derived from benzoic acid as new cytotoxic chemical entities in human head and neck carcinoma cell lines” (RSC Med Chem, 2020).

For orientation: IC50 means the concentration that gives 50% inhibition.

Series [1] concerns CAL-27. Put plainly: Uncoupling of mitochondrial oxidative phosphorylation in human CAL-27 cells assessed as increase in oxygen consumption rate by Clark electrode based assay. As to conditions: Mitochondria.
Series [2] can be described thus: Cytotoxicity against human OKF-6/TERT cells assessed as reduction in cell viability measured after 48 hrs by MTT assay. Particulars: OKF6, 48 h. The class given is cell-based. The essentials:
(§1)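 Cells seeded at 1 × 10^4 per well and left 24 h, then exposed to increasing concentrations for 24, 48 or 72 h. After two PBS washes, 0.5 mg/mL MTT applied for 2 h. Formazan dissolved in DMSO and absorbance read at 570 nm. IC50 taken from a variable-slope dose–response curve.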
Background: Formazan colour is commonly taken as a measure of viable cells.

A further series has as its system SCC-15. Put plainly: Cytotoxicity against human SCC-15 cells assessed as reduction in cell viability measured after 48 hrs by MTT assay. The class given is functional, cell-based. Particulars: SCC-15, 48 h. The essentials:
as §1

The test system of series [3] is CAL-27. Put plainly: Anticlonogenic activity against human CAL-27 cells assessed as reduction in colony formation incubated for 24 hrs followed supplementation with fresh medium without compound measured after 120 hrs by colony formation assay. The class given is functional, cell-based. The essentials: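 Cal-27 cells, 1 × 10^3 per well, grown 24 h at 37 °C in 5% CO2, then exposed 24 h to a range of concentrations. Medium then replaced with compound-free medium and growth continued 120 h. Colonies stained 30 min with crystal violet (0.5% in methanol), photographed and counted. Three independent experiments; ANOVA with Bonferroni post-test.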

Series [4] has as its system HEp-2. Put plainly: Cytotoxicity against human HEp-2 cells assessed as reduction in cell viability measured after 48 hrs by MTT assay. Type of series: functional, cell-based. Particulars: HEp-2, 48 h. A digest of the protocol:
as §1

Series [5] deals with CAL-27. Put plainly: Induction of mitochondrial uncoupling in human CAL-27 cells assessed as oxygen consumption rate measured by Clark-type oxygen electrode method. Particulars: Mitochondria, dose microM 10-50. A digest of the protocol:
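Polarographic Clark-electrode assay on 5 × 10^6 trypsinised Cal-27 cells (cultured to 80% confluence). Cells held in 0.6 mL PBS, pH 7.4, at 25 °C with 8.3 mM L-glutamine. Respiration first inhibited with 2.5 μg/mL oligomycin, then compound added at increasing concentrations. OCR compared with full uncoupling by 0.133 μM CCCP.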

In series [6] the test system is HEp-2. Put plainly: Decrease in intracellular ATP levels in human Hep-2 cells at 10 to 50 uM incubated for 4 hrs by CellTiter-Glo luminescence assay. As to conditions: dose microM 10-50, time 4.0 hrs. Background: ATP-based viability assays read luminescence as a measure of living cells.
Series [7] in a line: Selectivity index, ratio of IC50 for human OKF-6/TERT cells to IC50 for human CAL27 cells after 48 hrs by MTT assay. Type of series: toxicity. Particulars: OKF-6/TERT cells versus CAL27 cells, read-out: Ratio IC50. A digest of the protocol: (§2)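 Selectivity index at 48 h is the ratio of the OKF-6/TERT IC50 to the tumour-line IC50. Each IC50 comes from a sigmoidal, variable-slope dose–response curve of the MTT viability assay (1 × 10^4 cells per well, 48 h exposure, absorbance at 570 nm).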

Series [8] deals with CAL-27. Put plainly: Cytotoxicity against human CAL-27 cells assessed as reduction in cell viability measured after 48 hrs by MTT assay. As to conditions: CAL-27, 48 h. The class given is functional, cell-based. A digest of the protocol:
as §1

Series [9] relates to CAL-27. Put plainly: Induction of apoptosis in human CAL-27 cells at 2.5 uM incubated for 48 hrs by annexin-V FITC and PI staining based flow cytometric analysis. Type of series: functional, cell-based. A digest of the protocol: (§3)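 Cells at 1 × 10^5 per mL exposed to 2.5 μM compound for 48 h at 37 °C in 5% CO2, with 10 μM staurosporine as positive control. Cells stained 5 min at room temperature with annexin V-FITC (488/530) and PI (488/575) in binding buffer; 10 000 events recorded by flow cytometry. Mean ± SD of at least three experiments; ANOVA with Bonferroni post-test.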
(In general: A flow cytometer gives signals particle by particle.)

In series [10] the test system is CAL-27. Put plainly: Induction of apoptosis in human CAL-27 cells assessed as increase in caspase 3 activity at 2.5 to 5 uM incubated for 24 hrs by flow cytometry. As to conditions: dose 2.5 µM. Type of series: functional, cell-based. The essentials: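 Cal-27 cells seeded at 5 × 10^5 per well and grown 24 h at 37 °C, then exposed to two concentrations for 24 h. Cells fixed and permeabilised 30 min at 4 °C in the dark, stained 30 min with PE anti-active caspase-3 antibody, and read by flow cytometry at 488 ex/617 em.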

Series [11] deals with CAL-27. Put plainly: Induction of mitochondrial membrane potential loss in human CAL-27 cells at 2.5 to 30 uM by flow cytometry. As to conditions: dose microM 2.5-30.
Series [12] can be described thus: Selectivity index, ratio of IC50 for human OKF-6/TERT cells to IC50 for human SCC-15 cells after 48 hrs by MTT assay. The class given is toxicity. As to conditions: OKF-6/TERT cells versus SCC-15 cells. The essentials: as §2
Series [13] has as its system HEp-2. Put plainly: Induction of mitochondrial membrane potential loss in human Hep-2 cells at 2.5 to 30 uM by flow cytometry. Particulars: dose microM 2.5-30.
Series [14] in a line: Selectivity index, ratio of IC50 for human OKF-6/TERT cells to IC50 for human HEp-2 cells after 48 hrs by MTT assay. The class given is toxicity. Particulars: OKF-6/TERT cells versus HEp-2 cells. A digest of the protocol:
as §2

The test system of series [15] is HEp-2. Put plainly: Induction of apoptosis in human Hep-2 cells at 2.5 uM incubated for 48 hrs by annexin-V FITC and PI staining based flow cytometric analysis. The class given is functional, cell-based. The essentials: as §3
For series [16], the system named is CAL-27. Put plainly: Decrease in intracellular ATP levels in human CAL-27 cells at 10 to 50 uM incubated for 4 hrs by CellTiter-Glo luminescent assay. Particulars: dose microM 10-50, time 4.0 hrs.

SMILES strings stand for the structures. Calls of active or inactive are those of the source. The rule behind the calls is not given here.

Take `O=C(OCCCCCCCCCC[P+](c1ccccc1)(c1ccccc1)c1ccccc1)c1ccccc1O`: the result in the series on CAL-27 [1], in the series with HEp-2 [6], with CAL-27 [9], in the series on CAL-27 [10], in the series on CAL-27 [11] and with HEp-2 [13] was Active. Besides, the outcome with HEp-2 [15] was Active. In addition, the half-inhibitory concentration (IC50) in series [2] amounted to 12.7 µM; with SCC-15 it was 3.2 µM; in the series with HEp-2 [4] it was 4.28 µM; with CAL-27 [8], 2.3 µM. In addition, the Activity entry with CAL-27 [3] and in the series with CAL-27 [5] was “Dose-dependent effect” each time. Besides, the selectivity ratio at 48 h was found to be 5.5 in series [7], 4 in series [12] (read-out: Ratio IC50) and 3 in [14] (read-out: Ratio IC50).

Turning to `O=C(OCCCCCCCCCC[P+](c1ccccc1)(c1ccccc1)c1ccccc1)c1cc(O)ccc1O`, the IC50 in [2] worked out at 13.2 µM; in the series with SCC-15, 2.7 µM; in the series on HEp-2 [4], 5.66 µM; with CAL-27 [8], 2.2 µM. Moreover, the outcome with CAL-27 [16], in the series on HEp-2 [6], with CAL-27 [9], in the series on CAL-27 [10], in the series with CAL-27 [11] and with HEp-2 [13] was Active. Besides, the result in the series on HEp-2 [15] was Active. The Activity result with CAL-27 [3] and in the series with CAL-27 [5] was “Dose-dependent effect” throughout. The selectivity ratio at 48 h in series [7] came out at 6; in [12] (read-out: Ratio IC50) it was 4.9; in series [14] (read-out: Ratio IC50), 2.3.

As for `O=C(OCCCCCCCCCC[P+](c1ccccc1)(c1ccccc1)c1ccccc1)c1cc(O)c(O)c(O)c1`, the result in the series with CAL-27 [1], in the series on HEp-2 [6], in the series with CAL-27 [9], with CAL-27 [10], in the series on CAL-27 [11] and with HEp-2 [13] was Active. Besides, the result in the series with HEp-2 [15] was Active. Besides, the IC50 is 13.1 µM in [2], 3 µM in the series with SCC-15, 12.5 µM in the series on HEp-2 [4] and 3.4 µM in the series with CAL-27 [8]. Further, the Activity result in the series with CAL-27 [3] and in the series with CAL-27 [5] was “Dose-dependent effect” throughout. Further, the figures for the selectivity ratio at 48 h in series [7], in [12] (read-out: Ratio IC50) and in series [14] (read-out: Ratio IC50) were 3.8, 4.4 and 1, respectively.

With `O=C(OCCCCCCCCCC[P+](c1ccccc1)(c1ccccc1)c1ccccc1)c1cccc(O)c1O`, the IC50 came out at 7.5 µM in series [2], 2.9 µM in the series on SCC-15, 8.28 µM in the series with HEp-2 [4] and 1.6 µM in the series on CAL-27 [8]. The result with CAL-27 [16], in the series on HEp-2 [6], in the series with CAL-27 [9], with CAL-27 [10], with CAL-27 [11] and in the series with HEp-2 [13] was Active. Besides, in the series on HEp-2 [15], the outcome was Active. Further, the Activity entry in the series with CAL-27 [3] and in the series on CAL-27 [5] was “Dose-dependent effect” throughout. Further, the selectivity ratio at 48 h in series [7] amounted to 4.7; in [12], 4.9; in series [14], 2.3.
